Active and inactive are the calls of the source. No cut-off for these calls is given here.
Legend:
[1] = tested on: RAW264.7; assay: Antiinflammatory activity in mouse RAW264.7 cells assessed as inhibition LPS-induced NO production at 254.8 uM measured after 24 hrs by griess reagent based assay; format: functional, cell-based
In short: (§1)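 Murine RAW 264.7 macrophages, 1 × 10^5/well, 4 h settling, then LPS (1.0 μg/mL) for 24 h. Medium was swapped for test solutions (0.8–3.1 μM or 2.3–9.2 μM), or DXM 254.8 μM as positive control, for another 24 h. Secreted NO was measured by Griess assay; TNF-α and IL-6 by ELISA. Run in triplicate, mean ± SD.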

[2] = tested on: RAW264.7; assay: Antiinflammatory activity against LPS-activated mouse RAW264.7 cells assessed as reduction in IL6 mRNA expression preincubated with LPS for 24 hrs followed by compound addition and measured after 24 hrs by qRT-PCR analysis; format: functional, cell-based
In short: (§2)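 RAW 264.7 cells (DMEM, 10% FBS, 37 °C, 5% CO2) seeded at 1 × 10^5/well and held 4 h. LPS 1.0 μg/mL was added for 24 h, then medium was replaced with test agent (0.8, 1.6, 3.1 μM or 2.3, 4.6, 9.2 μM) for 24 h. TNF-α and IL-6 transcripts were quantified by real-time qPCR against GAPDH. Triplicates, mean ± SD.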

[3] = tested on: MDA-MB-231; assay: Antiproliferative activity against human MDA-MB-231 cells assessed as reduction in cell viability at 46.3 uM incubated for 48 hrs by methylene blue assay; format: functional
In short: (§3)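 MDA-MB-231, MCF-7, HepG2 and LNCaP cells were grown in DMEM; HCT-116 and LO-2 in RPMI-1640; all with 10% FBS at 37 °C, 5% CO2. Cells seeded at 1.5 × 10^5 cells/mL and incubated overnight (~12 h), then exposed to 6.2–30.9 μM or 23.1–185.0 μM (final DMSO <0.1%) for 48 h. Read by methylene blue staining; viability = Abs treated/Abs untreated × 100%, triplicate.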

[4] = tested on: MDA-MB-231; assay: Induction of apoptosis in human MDA-MB-231 cells assessed as increase in nuclear chromatin condensation incubated for 48 hrs by Hoechst 33258 staining based fluorescence microscopic method; format: functional, cell-based
In short: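 MDA-MB-231 cells were grown 24 h and treated with 8.6, 12.4 or 17.3 μM for 48 h. They were then fixed 10 min, washed three times in PBS and stained 5 min with Hoechst 33258. Nuclear condensation was imaged by fluorescence microscopy (excitation 350 nm, emission 460 nm).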

[5] = tested on: MCF7; assay: Antiproliferative activity against human MCF7 cells assessed as reduction in cell viability at 46.3 uM incubated for 48 hrs by methylene blue assay relative to control; format: functional; in short: as §3
[6] = tested on: HepG2; assay: Antiproliferative activity against human HepG2 cells reduction in cell viability at 46.3 uM incubated for 48 hrs by methylene blue assay relative to control; format: functional; in short: as §3
[7] = tested on: MCF7; assay: Antiproliferative activity against human MCF7 cells assessed as cell viability at 188.7 uM incubated for 48 hrs by methylene blue assay relative to control; format: functional; conditions: MCF7, 48 h, read-out: Activity
[8] = Cytotoxicity against mouse RAW264.7 cells assessed as reduction in cell viability incubated for 24 hrs by MTT assay; format: cell-based; conditions: read-out: MNCC
In short: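 MTT viability assay: RAW 264.7 cells seeded at 2.5 × 10^4 cells/well, cultured 12 h, then given five concentrations from serial dilution (up to 6.2 or 9.2 μM; final DMSO <1%) for 24 h. Viability was calculated relative to untreated blank control; n = 3, mean ± SD.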

[9] = tested on: MDA-MB-231; assay: Antiproliferative activity against human MDA-MB-231 cells assessed as viable cells at 40 uM incubated for 48 hrs by trypan blue dye exclusion test relative to control; format: functional; conditions: MDA-MB-231, 48 h, read-out: Activity
[10] = tested on: L02; assay: Cytotoxicity against human LO2 cells assessed as reduction in cell viability at 23.1 to 185 uM incubated for 48 hrs by methylene blue assay; format: cell-based; conditions: l02, 48 h; in short: as §3
[11] = tested on: MDA-MB-231; assay: Induction of cell cycle arrest in human MDA-MB-231 cells assessed as increase in accumulation of cells at G0/G1 phase incubated for 48 hrs by PI/RNase staining based flow cytometric analysis; format: functional
In short: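 Cells grown 24 h in DMEM/10% FBS at 37 °C, 5% CO2, then exposed 48 h to 8.6, 12.4 or 17.3 μM. Pelleted, fixed in 75% ethanol at −20 °C overnight, stained with PI-containing RNase 15 min in the dark at ambient temperature. About 10 000 cells per well analysed by flow cytometry. Triplicate, mean ± SD.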

[12] = tested on: RAW264.7; assay: Inhibition of nitric oxide production in mouse RAW264.7 cells measured after 24 hrs by griess reagent based assay; format: functional, cell-based
[13] = tested on: RAW264.7; assay: Antiinflammatory activity in mouse RAW264.7 cells assessed as inhibition of LPS-induced NO production measured after 24 hrs by griess reagent based assay; format: functional, cell-based; in short: as §1
[14] = tested on: MDA-MB-231; assay: Induction of mitochondrial membrane potential loss in human MDA-MB-231 cells incubated for 48 hrs by JC1 staining based flow cytometric analysis; format: functional, cell-based
In short: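 MDA-MB-231 cells in DMEM/10% FBS exposed 48 h to 0, 8.6, 12.4 or 17.3 μM. Harvested cells stained with JC-1 for 15 min in the dark, then analysed by flow cytometry. Excitation 488 nm; green emission read at 525 nm, red at 590 nm. Output given as percent green-to-red fluorescence intensity ratio. Triplicate, mean ± SD.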

[15] = tested on: RAW264.7; assay: Antiinflammatory activity against LPS-activated mouse RAW264.7 cells assessed as reduction in TNFalpha mRNA expression preincubated with LPS for 24 hrs followed by compound addition and measured after 24 hrs by qRT-PCR analysis; format: functional, cell-based; in short: as §2
[16] = tested on: LNCaP; assay: Antiproliferative activity against human LNCAP cells assessed as reduction in cell viability at 46.3 uM incubated for 48 hrs by methylene blue assay relative to control; format: functional; in short: as §3
[17] = tested on: HCT-116; assay: Antiproliferative activity against human HCT116 cells assessed as reduction in cell viability at 46.3 uM incubated for 48 hrs by methylene blue assay relative to control; format: functional; in short: as §3
[18] = tested on: RAW264.7; assay: Antiinflammatory activity in mouse RAW264.7 cells assessed as reduction in LPS-induced TNFalpha production preincubated with LPS for 24 hrs followed by compound addition and measured after 24 hrs by ELISA; format: functional, cell-based; in short: as §1
[19] = tested on: RAW264.7; assay: Antiinflammatory activity in mouse RAW264.7 cells assessed as reduction in LPS-induced IL6 production preincubated with LPS for 24 hrs followed by compound addition and measured after 24 hrs by ELISA; format: functional, cell-based; in short: as §1

## C[C@@H]1C[C@H]2[C@@H]3CCC4=CC(=O)C=C[C@]4(C)[C@@]3(F)[C@@H](O)C[C@]2(C)[C@@]1(O)C(=O)CO
[1]
  inhibition: Active

## O=c1cc(-c2ccc(O)cc2)oc2cc(O)cc(O)c12 [APIGENIN]
[2]
  Activity: Dose-dependent effect
[3]
  Activity: <=50%
[4]
  Activity: Dose-dependent effect
[5]
  Activity: <=50%
[6]
  Activity: <=50%
[7]
  viability at 188.7 µM: 20%
[8]
  MNTC at 24 h: 9.2 µM
[9]
  viability at 40 µM: 45%
[10]
  Activity: Non-Toxic
[11]
  Activity: Active
[12]
  inhibition: Dose-dependent effect
[13]
  inhibition: Dose-dependent effect
[14]
  Activity: Active
[15]
  Activity: Dose-dependent effect
[16]
  Activity: <=50%
[17]
  Activity: <=50%
[18]
  Activity: Dose-dependent effect
[19]
  Activity: Dose-dependent effect

Source: ChEMBL document CHEMBL4414566, “Cytotoxicity and Anti-inflammatory Properties of Apigenin-Derived Isolaxifolin” (J Nat Prod, 2019)
